System: HEK-293T
Test: Multiplex assay against HEK293T;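 as to Population Tubulin-Different-Phenotype (%): share of the cells with healthy nuclei that show this phenotype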
Assay type: toxicity, cell-based
Details: human
Summary of the method: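 With compound added, live cells were imaged on a CQ1 microscope at 37°C and 5% CO2; staining with Hoechst33342, BioTracker Green Microtubule Cytoskeleton Dye, MitoTracker Red and Annexin V Alexa Fluor 680 had been done at seeding. The CellPathfinder machine-learning gating scheme split cells into Hoechst high-intensity objects or normal cells, normal cells into healthy, pyknosed or fragmented nuclei, and pyknosed cells into mitotic or apoptotic. The tubulin, mitochondrial-mass and membrane-permeability phenotypes are per cents of healthy-nucleus cells.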

[1] = 12 h, 1 µM, compound concentration 1 uM, replicate 1
[2] = 12 h, 1 µM, compound concentration 1 uM, replicate 2
[3] = 12 h, 10 µM, compound concentration 10 uM, replicate 1
[4] = 12 h, 10 µM, compound concentration 10 uM, replicate 2
[5] = 24 h, 1 µM, compound concentration 1 uM, replicate 1
[6] = 24 h, 1 µM, compound concentration 1 uM, replicate 2
[7] = 24 h, 10 µM, compound concentration 10 uM, replicate 1
[8] = 24 h, 10 µM, compound concentration 10 uM, replicate 2
[9] = 48 h, 1 µM, compound concentration 1 uM, replicate 1
[10] = 48 h, 1 µM, compound concentration 1 uM, replicate 2
[11] = 48 h, 10 µM, compound concentration 10 uM, replicate 1
[12] = 48 h, 10 µM, compound concentration 10 uM, replicate 2

Structure (SMILES): C=CC(=O)Nc1cccc(Sc2nc(Nc3ccc(N4CCN(C)CC4)cc3)ncc2Cl)c1
- Population Apoptotic (%) [1]: 33%
- Population Fragmented Nuclei (%) [1]: 28%
- Population Healthy Nuclei (%) [1]: 14%
- Population Hoechst High Intensity Objects (%) [1]: 16%
- Population Membrane Permeable-Phenotype (%) [1]: 22%
- Population Mitochondria Different-Phenotype (%) [1]: 15%
- Population Mitotic Cells (%) [1]: 66%
- Population Normal (%) [1]: 83%
- Population Pyknosed Nuclei (%) [1]: 57%
- Population Tubulin-Different-Phenotype (%) [1]: 58%
- Total Cell Count [1]: 748
- Population Apoptotic (%) [2]: 20%
- Population Fragmented Nuclei (%) [2]: 4%
- Population Healthy Nuclei (%) [2]: 64%
- Population Hoechst High Intensity Objects (%) [2]: 10%
- Population Membrane Permeable-Phenotype (%) [2]: 7%
- Population Mitochondria Different-Phenotype (%) [2]: 44%
- Population Mitotic Cells (%) [2]: 79%
- Population Normal (%) [2]: 89%
- Population Pyknosed Nuclei (%) [2]: 30%
- Population Tubulin-Different-Phenotype (%) [2]: 98%
- Total Cell Count [2]: 1010
- Population Apoptotic (%) [3]: 21%
- Population Fragmented Nuclei (%) [3]: 26%
- Population Healthy Nuclei (%) [3]: 38%
- Population Hoechst High Intensity Objects (%) [3]: 21%
- Population Membrane Permeable-Phenotype (%) [3]: 10%
- Population Mitochondria Different-Phenotype (%) [3]: 13%
- Population Mitotic Cells (%) [3]: 78%
- Population Normal (%) [3]: 78%
- Population Pyknosed Nuclei (%) [3]: 35%
- Population Tubulin-Different-Phenotype (%) [3]: 14%
- Total Cell Count [3]: 476
- Population Apoptotic (%) [4]: 6%
- Population Fragmented Nuclei (%) [4]: 7%
- Population Healthy Nuclei (%) [4]: 84%
- Population Hoechst High Intensity Objects (%) [4]: 3%
- Population Membrane Permeable-Phenotype (%) [4]: 5%
- Population Mitochondria Different-Phenotype (%) [4]: 16%
- Population Mitotic Cells (%) [4]: 93%
- Population Normal (%) [4]: 96%
- Population Pyknosed Nuclei (%) [4]: 7%
- Population Tubulin-Different-Phenotype (%) [4]: 25%
- Total Cell Count [4]: 1448
- Population Apoptotic (%) [5]: 55%
- Population Fragmented Nuclei (%) [5]: 34%
- Population Healthy Nuclei (%) [5]: 26%
- Population Hoechst High Intensity Objects (%) [5]: 14%
- Population Membrane Permeable-Phenotype (%) [5]: 18%
- Population Mitochondria Different-Phenotype (%) [5]: 12%
- Population Mitotic Cells (%) [5]: 44%
- Population Normal (%) [5]: 85%
- Population Pyknosed Nuclei (%) [5]: 39%
- Population Tubulin-Different-Phenotype (%) [5]: 52%
- Total Cell Count [5]: 683
- Population Apoptotic (%) [6]: 28%
- Population Fragmented Nuclei (%) [6]: 6%
- Population Healthy Nuclei (%) [6]: 63%
- Population Hoechst High Intensity Objects (%) [6]: 10%
- Population Membrane Permeable-Phenotype (%) [6]: 6%
- Population Mitochondria Different-Phenotype (%) [6]: 63%
- Population Mitotic Cells (%) [6]: 71%
- Population Normal (%) [6]: 89%
- Population Pyknosed Nuclei (%) [6]: 29%
- Population Tubulin-Different-Phenotype (%) [6]: 97%
- Total Cell Count [6]: 914
- Population Apoptotic (%) [7]: 26%
- Population Fragmented Nuclei (%) [7]: 18%
- Population Healthy Nuclei (%) [7]: 64%
- Population Hoechst High Intensity Objects (%) [7]: 12%
- Population Membrane Permeable-Phenotype (%) [7]: 10%
- Population Mitochondria Different-Phenotype (%) [7]: 12%
- Population Mitotic Cells (%) [7]: 73%
- Population Normal (%) [7]: 87%
- Population Pyknosed Nuclei (%) [7]: 17%
- Population Tubulin-Different-Phenotype (%) [7]: 30%
- Total Cell Count [7]: 470
- Population Apoptotic (%) [8]: 4%
- Population Fragmented Nuclei (%) [8]: 20%
- Population Healthy Nuclei (%) [8]: 76%
- Population Hoechst High Intensity Objects (%) [8]: 4%
- Population Membrane Permeable-Phenotype (%) [8]: 7%
- Population Mitochondria Different-Phenotype (%) [8]: 2%
- Population Mitotic Cells (%) [8]: 95%
- Population Normal (%) [8]: 95%
- Population Pyknosed Nuclei (%) [8]: 3%
- Population Tubulin-Different-Phenotype (%) [8]: 19%
- Total Cell Count [8]: 2375

Structure (SMILES): CNC(=O)Nc1ccc(-c2nc(N3CC4CCC(C3)O4)c3cnn(C4CCC5(CC4)OCCO5)c3n2)cc1
- Population Apoptotic (%) [1]: 55%
- Population Fragmented Nuclei (%) [1]: 24%
- Population Healthy Nuclei (%) [1]: 6%
- Population Hoechst High Intensity Objects (%) [1]: 20%
- Population Membrane Permeable-Phenotype (%) [1]: 0%
- Population Mitochondria Different-Phenotype (%) [1]: 75%
- Population Mitotic Cells (%) [1]: 44%
- Population Normal (%) [1]: 79%
- Population Pyknosed Nuclei (%) [1]: 68%
- Population Tubulin-Different-Phenotype (%) [1]: 50%
- Total Cell Count [1]: 149
- Population Apoptotic (%) [2]: 23%
- Population Fragmented Nuclei (%) [2]: 9%
- Population Healthy Nuclei (%) [2]: 26%
- Population Hoechst High Intensity Objects (%) [2]: 10%
- Population Membrane Permeable-Phenotype (%) [2]: 8%
- Population Mitochondria Different-Phenotype (%) [2]: 32%
- Population Mitotic Cells (%) [2]: 76%
- Population Normal (%) [2]: 89%
- Population Pyknosed Nuclei (%) [2]: 64%
- Population Tubulin-Different-Phenotype (%) [2]: 24%
- Total Cell Count [2]: 155
- Population Apoptotic (%) [3]: 76%
- Population Fragmented Nuclei (%) [3]: 18%
- Population Healthy Nuclei (%) [3]: 7%
- Population Hoechst High Intensity Objects (%) [3]: 26%
- Population Membrane Permeable-Phenotype (%) [3]: 11%
- Population Mitochondria Different-Phenotype (%) [3]: 88%
- Population Mitotic Cells (%) [3]: 23%
- Population Normal (%) [3]: 73%
- Population Pyknosed Nuclei (%) [3]: 73%
- Population Tubulin-Different-Phenotype (%) [3]: 88%
- Total Cell Count [3]: 167
- Population Apoptotic (%) [4]: 56%
- Population Fragmented Nuclei (%) [4]: 8%
- Population Healthy Nuclei (%) [4]: 8%
- Population Hoechst High Intensity Objects (%) [4]: 7%
- Population Membrane Permeable-Phenotype (%) [4]: 6%
- Population Mitochondria Different-Phenotype (%) [4]: 100%
- Population Mitotic Cells (%) [4]: 43%
- Population Normal (%) [4]: 92%
- Population Pyknosed Nuclei (%) [4]: 82%
- Population Tubulin-Different-Phenotype (%) [4]: 100%
- Total Cell Count [4]: 182
- Population Apoptotic (%) [5]: 68%
- Population Fragmented Nuclei (%) [5]: 32%
- Population Healthy Nuclei (%) [5]: 5%
- Population Hoechst High Intensity Objects (%) [5]: 29%
- Population Membrane Permeable-Phenotype (%) [5]: 16%
- Population Mitochondria Different-Phenotype (%) [5]: 66%
- Population Mitotic Cells (%) [5]: 31%
- Population Normal (%) [5]: 70%
- Population Pyknosed Nuclei (%) [5]: 61%
- Population Tubulin-Different-Phenotype (%) [5]: 16%
- Total Cell Count [5]: 151
- Population Apoptotic (%) [6]: 21%
- Population Fragmented Nuclei (%) [6]: 12%
- Population Healthy Nuclei (%) [6]: 34%
- Population Hoechst High Intensity Objects (%) [6]: 10%
- Population Membrane Permeable-Phenotype (%) [6]: 8%
- Population Mitochondria Different-Phenotype (%) [6]: 35%
- Population Mitotic Cells (%) [6]: 78%
- Population Normal (%) [6]: 89%
- Population Pyknosed Nuclei (%) [6]: 53%
- Population Tubulin-Different-Phenotype (%) [6]: 20%
- Total Cell Count [6]: 158
- Population Apoptotic (%) [7]: 81%
- Population Fragmented Nuclei (%) [7]: 23%
- Population Healthy Nuclei (%) [7]: 3%
- Population Hoechst High Intensity Objects (%) [7]: 27%
- Population Membrane Permeable-Phenotype (%) [7]: 25%
- Population Mitochondria Different-Phenotype (%) [7]: 75%
- Population Mitotic Cells (%) [7]: 18%
- Population Normal (%) [7]: 72%
- Population Pyknosed Nuclei (%) [7]: 73%
- Population Tubulin-Different-Phenotype (%) [7]: 75%
- Total Cell Count [7]: 165
- Population Apoptotic (%) [8]: 68%
- Population Fragmented Nuclei (%) [8]: 10%
- Population Healthy Nuclei (%) [8]: 17%
- Population Hoechst High Intensity Objects (%) [8]: 11%
- Population Membrane Permeable-Phenotype (%) [8]: 17%
- Population Mitochondria Different-Phenotype (%) [8]: 85%
- Population Mitotic Cells (%) [8]: 31%
- Population Normal (%) [8]: 88%
- Population Pyknosed Nuclei (%) [8]: 72%
- Population Tubulin-Different-Phenotype (%) [8]: 96%
- Total Cell Count [8]: 182
- Population Apoptotic (%) [9]: 62%
- Population Fragmented Nuclei (%) [9]: 46%
- Population Healthy Nuclei (%) [9]: 3%
- Population Hoechst High Intensity Objects (%) [9]: 33%
- Population Membrane Permeable-Phenotype (%) [9]: 0%
- Population Mitochondria Different-Phenotype (%) [9]: 66%
- Population Mitotic Cells (%) [9]: 37%
- Population Normal (%) [9]: 66%
- Population Pyknosed Nuclei (%) [9]: 50%
- Population Tubulin-Different-Phenotype (%) [9]: 33%
- Total Cell Count [9]: 144
- Population Apoptotic (%) [10]: 34%
- Population Fragmented Nuclei (%) [10]: 13%
- Population Healthy Nuclei (%) [10]: 46%
- Population Hoechst High Intensity Objects (%) [10]: 11%
- Population Membrane Permeable-Phenotype (%) [10]: 1%
- Population Mitochondria Different-Phenotype (%) [10]: 50%
- Population Mitotic Cells (%) [10]: 65%
- Population Normal (%) [10]: 88%
- Population Pyknosed Nuclei (%) [10]: 40%
- Population Tubulin-Different-Phenotype (%) [10]: 61%
- Total Cell Count [10]: 138
- Population Apoptotic (%) [11]: 84%
- Population Fragmented Nuclei (%) [11]: 35%
- Population Healthy Nuclei (%) [11]: 8%
- Population Hoechst High Intensity Objects (%) [11]: 23%
- Population Membrane Permeable-Phenotype (%) [11]: 11%
- Population Mitochondria Different-Phenotype (%) [11]: 100%
- Population Mitotic Cells (%) [11]: 15%
- Population Normal (%) [11]: 76%
- Population Pyknosed Nuclei (%) [11]: 56%
- Population Tubulin-Different-Phenotype (%) [11]: 100%
- Total Cell Count [11]: 146
- Population Apoptotic (%) [12]: 65%
- Population Fragmented Nuclei (%) [12]: 8%
- Population Healthy Nuclei (%) [12]: 40%
- Population Hoechst High Intensity Objects (%) [12]: 8%
- Population Membrane Permeable-Phenotype (%) [12]: 1%
- Population Mitochondria Different-Phenotype (%) [12]: 83%
- Population Mitotic Cells (%) [12]: 34%
- Population Normal (%) [12]: 91%
- Population Pyknosed Nuclei (%) [12]: 51%
- Population Tubulin-Different-Phenotype (%) [12]: 90%
- Total Cell Count [12]: 181
